This note sets out measurements from PMC10739677 (Chembiochem : a European journal of chemical biology, 2023).

Usually pIC50 stands for −log10 of the IC50, conventionally taken in molar units.

pIC50: −log10 of the molar value.

Assay [1] concerns A2780 ARID1A-negative ovarian cancer cells. In words: Cell viability by Hoechst staining, A2780. The settings on record: Hoechst staining at 24 hr. It counts as cell-based, human. In outline:
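A2780 cells seeded at 6,000/well in 96-well plates and left to adhere overnight, then dosed with test compound or DMSO vehicle for 24 hr. Fixed and stained with 10% formalin plus Hoechst 33342 for 15 min in the dark at room temperature, then washed three times with PBS before fluorescence reading. Expressed as percentage of DMSO control, mean ± sem, n=6 biologically independent replicates.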

The test system of assay [2] is cysteines within proteins in A2780 cells. In words: isoTOP-ABPP cysteine chemoproteomic profiling. It counts as cell-based, human. Conditions: A2780 cells treated 90 min; IA-alkyne 100 μM.
Assay [3] deals with RMG-1 ARID1A-positive ovarian cancer cells. Nature of the assay: Cell viability by Hoechst staining, RMG-1. It counts as cell-based, human. The settings on record: Hoechst staining at 24 hr.
The target of assay [4] is T1, GCL (pure human recombinant GCLC and GCLM) (Homo sapiens, UniProt P48506+P48507).
T1 sequence (P48507 1-274): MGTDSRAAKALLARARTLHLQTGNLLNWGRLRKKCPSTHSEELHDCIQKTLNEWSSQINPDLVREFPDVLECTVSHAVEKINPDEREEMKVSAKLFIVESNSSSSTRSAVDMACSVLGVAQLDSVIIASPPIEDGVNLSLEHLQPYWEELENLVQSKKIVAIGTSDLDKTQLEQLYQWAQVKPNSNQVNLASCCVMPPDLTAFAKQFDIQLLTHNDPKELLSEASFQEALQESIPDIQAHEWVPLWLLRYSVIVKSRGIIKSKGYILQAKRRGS
T1 sequence (P48506 1-637): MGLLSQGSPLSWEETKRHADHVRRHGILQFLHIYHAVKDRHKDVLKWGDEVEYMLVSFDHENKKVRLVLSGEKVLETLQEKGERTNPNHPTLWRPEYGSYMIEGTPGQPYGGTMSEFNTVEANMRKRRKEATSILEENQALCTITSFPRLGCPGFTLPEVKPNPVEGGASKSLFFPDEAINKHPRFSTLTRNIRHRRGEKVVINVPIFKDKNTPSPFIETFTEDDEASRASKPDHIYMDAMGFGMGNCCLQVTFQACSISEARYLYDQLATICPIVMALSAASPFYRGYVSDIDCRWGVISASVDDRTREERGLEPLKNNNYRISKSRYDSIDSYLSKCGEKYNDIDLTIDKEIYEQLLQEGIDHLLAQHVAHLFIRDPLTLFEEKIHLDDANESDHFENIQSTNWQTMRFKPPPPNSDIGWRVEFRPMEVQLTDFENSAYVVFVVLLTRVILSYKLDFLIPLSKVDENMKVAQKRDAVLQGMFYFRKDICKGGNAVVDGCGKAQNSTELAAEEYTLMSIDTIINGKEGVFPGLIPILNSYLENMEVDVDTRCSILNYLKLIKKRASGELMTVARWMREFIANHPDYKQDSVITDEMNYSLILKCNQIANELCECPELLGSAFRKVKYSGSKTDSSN
Nature of the assay: GCL functional assay. It counts as biochemical.

Assay [5] concerns GSH levels in RMG-1 cells. In words: LC-MS/MS quantification of GSH levels, RMG-1. The settings on record: SRM LC-MS/MS 4hr post treatment. It counts as cell-based, human.
The subject of assay [6] is siGCLM A2780 cells. In words: Cell viability after GCLM knockdown. It counts as cell-based, human. The settings on record: siGCLM vs siControl A2780, 24 hr treatment, Hoechst staining.
Assay [7] has as its target T2, GCLM C114 (pure human GCLM and GCLC) (Homo sapiens, UniProt P48507).
T2 sequence (P48507 1-274): T1 sequence (P48507 1-274)
T2 sequence (P48506 1-637 partner): T1 sequence (P48506 1-637)
In words: LC-MS/MS analysis of EN25 adduct on GCL complex. The settings on record: EN25 50 μM, 30 min at 37°C; tryptic digest LC-MS/MS. It counts as binding.

The target of assay [8] is T3, pure human GCLM protein (Homo sapiens, UniProt P48507).
T3 sequence (P48507 1-274): T1 sequence (P48507 1-274)
Nature of the assay: Gel-based ABPP. It counts as binding. In outline:
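Pure recombinant human GCLM (0.1 μg in 50 μL PBS) treated for 30 min at 37 °C with alkyne probe (10–100 μM final) or DMSO. In the competition format, protein is first preincubated with test compound for 30 min at 37 °C, then labelled with probe (50 μM final) for 2 h at 37 °C. Rhodamine-azide (1 μM final) appended by CuAAC, then reducing SDS-PAGE and in-gel fluorescence; silver stain confirms loading.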

Assay [9] deals with GSH levels in A2780 cells. Nature of the assay: LC-MS/MS quantification of GSH levels, A2780. It counts as cell-based, human. The settings on record: SRM LC-MS/MS 4hr post treatment.
Assay [10] deals with A2780 cells. In words: Ferrostatin rescue experiment. Conditions: Ferrostatin-1 2 μM with EN25 50μM, A2780, 48 hr, Hoechst staining. It counts as cell-based, human.

For `C=CC(=O)NCc1ccc(C(=O)Nc2ccc(Sc3ccc(C)c(C)c3)cc2)cc1` [EN25], the cell viability impairment result is “more sensitive A2780 cancer cell line” in assay [1] and “RMG-1 cancer cells showed resistance to EN25-mediated cell viability impairments” in assay [3]. Moreover, the “proteome-wide selectivity: potential off-targets” value in assay [2] was “nine potential off-targets of EN25 out of >5000 cysteines”. In assay [4], the pIC50 was 4.80. The GSH levels entry in [5] is given as “no changes observed in RMG-1 cells”; in assay [9] it was “significantly lowered GSH levels in A2780 cancer cells”. In addition, in assay [6], the “cell viability impairment upon GCLM knockdown” value is listed as “GCLM knockdown with siRNA conferred hypersensitivity to EN25-mediated cell viability impairments”. Moreover, in assay [7], the “site of covalent modification on GCL complex” value was “selective and covalent EN25 modification of C114 on GCLM”. Further, the “competition of EN25-alkyne labeling of GCLM” value in assay [8] (pre-incubation 30 min at 37°C, then EN25-alkyne 50 μM for 2 h) is on record as “dose-responsive competition of this labeling by EN25”.

Consider `C#CCOc1ccc(-c2ccc(CNC(=O)c3ccc(CNC(=O)C=C)cc3)cc2)cc1` [EN25-alkyne], for which, in [4], the pIC50 was 5.44. Also, the “covalent labeling of GCLM” value in assay [8] (in-gel fluorescence after CuAAC with rhodamine-azide) is on record as “showed covalent labeling of GCLM”.

Take `CCOC(=O)c1ccc(NC2CCCCC2)c(N)c1` [ferrostatin, Ferrostatin-1]: the “rescue of EN25-mediated cell viability impairment” value in assay [10] is on record as “attenuated the cell viability impairments conferred by EN25 treatment”.
